Experimental data taken from ChEMBL document CHEMBL1949501, “Novel acid-type cyclooxygenase-2 inhibitors: Design, synthesis, and structure-activity relationship for anti-inflammatory drug” (Eur J Med Chem, 2012).

Legend:
[1] = target: T1, Prostaglandin G/H synthase 2 (Homo sapiens, UniProt P35354); assay: Inhibition of COX-2-mediated 6-keto-PGF1alpha production in IL-1beta-induced HUVEC preincubated for 20 mins prior A23187 stimulation measured after 15 mins by RIA
T1 sequence (P35354 whole entry): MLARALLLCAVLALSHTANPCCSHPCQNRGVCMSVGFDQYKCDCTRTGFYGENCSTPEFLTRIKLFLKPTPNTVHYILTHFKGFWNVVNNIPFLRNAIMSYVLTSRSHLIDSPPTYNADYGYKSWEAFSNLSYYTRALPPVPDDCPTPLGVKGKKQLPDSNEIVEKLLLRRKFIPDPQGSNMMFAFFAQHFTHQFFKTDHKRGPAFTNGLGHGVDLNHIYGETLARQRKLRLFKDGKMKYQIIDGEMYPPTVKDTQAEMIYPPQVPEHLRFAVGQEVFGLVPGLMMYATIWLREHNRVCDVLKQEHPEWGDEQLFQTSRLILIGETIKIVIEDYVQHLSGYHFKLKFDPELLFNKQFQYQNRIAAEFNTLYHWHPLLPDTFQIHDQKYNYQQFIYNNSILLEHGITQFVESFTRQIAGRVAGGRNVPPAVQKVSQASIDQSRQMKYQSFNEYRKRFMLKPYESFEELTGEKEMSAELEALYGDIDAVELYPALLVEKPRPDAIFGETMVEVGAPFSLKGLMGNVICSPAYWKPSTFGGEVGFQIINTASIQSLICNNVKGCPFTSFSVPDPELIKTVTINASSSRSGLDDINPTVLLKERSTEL

[2] = target: T2, Prostaglandin G/H synthase 1 (Homo sapiens, UniProt P23219); assay: Inhibition of COX-1-mediated TXB2 production in human platelets preincubated for 20 mins prior A23187 stimulation measured after 15 mins by RIA
[3] = target: T1, Prostaglandin G/H synthase 2; assay: Inhibition of COX-2-mediated PGE2 production in LPS-induced human whole blood after 24 hrs by RIA
How it was run: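 Heparinized whole blood from healthy adult volunteers mixed with compound in DMSO (0.1–100 µM final; DMSO under 0.1%) and E. coli 0111:B4 LPS (30 µg/mL final), incubated 24 h at 37 °C to induce COX-2; PGE2 synthesis measured; IC50.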

[4] = target: T2, Prostaglandin G/H synthase 1; assay: Inhibition of COX-1-mediated TXB2 production in human whole blood after 30 mins post A23187 stimulation by RIA
Rattus norvegicus = assay: Antiinflammatory activity in SPF/VAF Sprague-Dawley rat assessed as inhibition of carrageenan-induced paw oedema at 10 mg/kg, po administered 1 hr prior carrageenan challenge measured after 3 hrs by plethysmometry; assay type: functional
How it was run: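 Male SPF/VAF Sprague-Dawley rats (Crj:CD(SD), 5 weeks, 110–130 g), fasted overnight, given carrageenan intraplantarly in the hind paw. Test compound or vehicle (5% (v/v) Tween 80 in distilled water) dosed orally at 1 mL/100 g body weight 1 h before carrageenan. Foot volume read by water-displacement plethysmometer before and 3 h after injection; percent inhibition relative to vehicle group taken as 0%.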

[5] = target: COX-1/COX-2 (Homo sapiens) (UniProt P35354+P23219); assay: Selectivity ratio of IC50 for COX-1-mediated TXB2 production in human platelets to IC50 for COX-2-mediated 6-keto-PGF1alpha production in IL-1beta-induced HUVEC
COX-1/COX-2 (Homo sapiens), sequence (P23219 whole entry, looked up, one chain of several): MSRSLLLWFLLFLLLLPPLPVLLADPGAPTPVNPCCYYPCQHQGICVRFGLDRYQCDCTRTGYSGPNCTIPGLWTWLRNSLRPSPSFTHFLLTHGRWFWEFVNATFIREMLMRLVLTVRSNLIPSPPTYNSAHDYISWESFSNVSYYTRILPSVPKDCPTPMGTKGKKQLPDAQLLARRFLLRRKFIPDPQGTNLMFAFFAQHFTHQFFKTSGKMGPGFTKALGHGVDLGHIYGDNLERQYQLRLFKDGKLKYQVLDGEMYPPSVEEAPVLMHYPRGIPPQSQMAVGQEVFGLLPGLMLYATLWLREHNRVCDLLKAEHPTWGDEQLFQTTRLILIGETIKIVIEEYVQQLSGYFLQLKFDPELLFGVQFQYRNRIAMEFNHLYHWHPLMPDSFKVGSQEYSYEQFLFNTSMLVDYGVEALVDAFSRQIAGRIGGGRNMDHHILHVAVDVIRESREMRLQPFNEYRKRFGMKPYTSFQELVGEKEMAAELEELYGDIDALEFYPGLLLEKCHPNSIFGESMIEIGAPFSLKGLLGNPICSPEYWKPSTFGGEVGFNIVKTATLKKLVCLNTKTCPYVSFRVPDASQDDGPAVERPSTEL

T2 sequence (P23219 whole entry): as the sequence (P23219 whole entry, looked up, one chain of several) above

IC50 [1] [nM] | IC50 [2] [nM] | IC50 [3] [nM] | IC50 [4] [nM] | Ratio IC50 [5] | Structure (SMILES) | inhibition in vivo at 10 mg/kg (Rattus norvegicus) [%]
15.7 | 882 | 1600 | 47000 |  | CCc1ccc2[nH]c(C(=O)c3cc(C)ccn3)c(CC(=O)O)c2c1 | 
9.81 | 849 | 155 | 33500 | 86.5 | Cc1ccnc(C(=O)c2[nH]c3cc(F)ccc3c2CC(=O)O)c1 | 70
421 | > 10000 | 5700 | > 100000 |  | CCc1ccnc(C(=O)c2[nH]c3ccc(OC(F)(F)F)cc3c2CC(=O)O)c1 | 
41.5 | 1510 |  |  |  | Cc1ccnc(C(=O)c2[nH]c3ccc(C(C)(C)C)cc3c2CC(=O)O)c1 | 
19.2 | > 10000 |  |  | > 521 | O=C(O)Cc1c(C(=O)c2cc3c(cn2)CCCC3)[nH]c2cc(Cl)ccc12 | 
128 | 3050 | 2200 | > 100000 | 23.8 | COc1ccc2[nH]c(C(=O)c3cc(C)ccn3)c(CC(=O)O)c2c1 | 
30.7 | > 10000 |  |  | > 326 | CCc1cc(C(=O)c2[nH]c3cc(Cl)ccc3c2CC(=O)O)ncc1Cl | 
5.68 | 150 | 150 | 21400 | 26.4 | Cc1ccnc(C(=O)c2[nH]c3ccc(F)cc3c2CC(=O)O)c1 | 
6.77 | 65.9 | 100 | 7700 | 9.73 | Cc1ccnc(C(=O)c2[nH]c3cc(Cl)c(F)cc3c2CC(=O)O)c1 | 
39.6 | 1000 | 1900 | > 100000 |  | Cc1ccnc(C(=O)c2[nH]c3ccc(OC(F)(F)F)cc3c2CC(=O)O)c1 | 
598 | > 10000 |  |  |  | CCOc1cnc(C(=O)c2[nH]c3cc(Cl)ccc3c2CC(=O)O)cc1CC | 
128 | > 10000 | 1900 | > 100000 | > 78.1 | COc1ccc2c(CC(=O)O)c(C(=O)c3cc(C)ccn3)[nH]c2c1 | 
414 | > 10000 |  |  |  | CCc1ccc2c(CC(=O)O)c(C(=O)c3cc(C)ccn3)[nH]c2c1 | 
